The target in test [1] is T1, H2-D^b (Mus musculus, UniProt P01899).
T1 sequence (P01899 25-362): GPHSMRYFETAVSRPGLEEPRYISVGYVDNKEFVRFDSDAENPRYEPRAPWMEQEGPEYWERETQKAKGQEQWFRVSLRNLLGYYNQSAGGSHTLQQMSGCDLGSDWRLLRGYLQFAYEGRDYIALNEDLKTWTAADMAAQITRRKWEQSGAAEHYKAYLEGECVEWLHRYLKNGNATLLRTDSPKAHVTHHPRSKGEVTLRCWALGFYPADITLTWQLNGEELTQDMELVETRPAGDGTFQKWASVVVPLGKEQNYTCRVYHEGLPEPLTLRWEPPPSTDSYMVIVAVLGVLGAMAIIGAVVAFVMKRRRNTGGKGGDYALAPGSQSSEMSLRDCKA
T1 sequence (P01887 21-119 partner): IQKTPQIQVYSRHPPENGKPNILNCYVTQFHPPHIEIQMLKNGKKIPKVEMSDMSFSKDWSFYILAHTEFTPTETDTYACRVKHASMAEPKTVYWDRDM
The experiment in a line: Cell-free competition MHC peptide binding assay, purified H2-D^b.

Test [2] has as its target HLA-A*0201 (Homo sapiens, UniProt P04439, D140Y/D185E/D98H/E176V/E277Q/G131W/G231S/I119V/I121R/I166T/I218V/L300P/L318F/N151K/N90K/P208A/P217A/Q86G/Q94H/R138H/R169H/T345S). The experiment in a line: Cell-free competition MHC peptide binding assay, purified HLA-A*0201. The method, boiled down: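 Purified MHC class I molecule incubated with a labelled probe peptide and graded concentrations of unlabelled test peptide. IC50 taken as the inhibitor peptide concentration that displaces half of the probe. Labelled probe concentration was below MHC concentration. Under these conditions, and where IC50 ≥ MHC concentration, IC50 approximates KD.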

Test [3] addresses T2, H2-K^b (Mus musculus, UniProt P01901).
T2 sequence (P01901 22-369): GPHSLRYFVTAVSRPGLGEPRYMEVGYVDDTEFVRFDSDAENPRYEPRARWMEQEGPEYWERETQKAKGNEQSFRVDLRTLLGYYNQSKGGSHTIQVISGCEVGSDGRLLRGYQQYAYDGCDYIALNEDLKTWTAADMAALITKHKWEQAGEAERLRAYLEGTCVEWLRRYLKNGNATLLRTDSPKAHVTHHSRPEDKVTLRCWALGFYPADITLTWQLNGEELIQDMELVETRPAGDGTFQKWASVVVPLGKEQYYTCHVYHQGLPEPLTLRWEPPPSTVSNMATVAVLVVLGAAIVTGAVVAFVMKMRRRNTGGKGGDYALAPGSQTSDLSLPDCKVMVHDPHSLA
T2 sequence (P01887 21-119 partner): T1 sequence (P01887 21-119 partner)
The experiment in a line: Cell-free competition MHC peptide binding assay, purified H2-K^b.

pIC50: −log10 of the molar value. Where no end group is shown, it is not given here.

On to EGSRNQDWL [mgp100_25–33], for which, in test [1], the pIC50 was 4.64.
As to FMDGTMSQV [Tyr369–377], the pIC50 in test [2] was 8.38.
KVPRNQDWL [hgp100_25–33]: the pIC50 in test [1] is 6.73.
The same measure, in the same setting: next, EGPRNQDWL [EGP]: 6.34.
The molecule SIYRYYGL [SIY] had a pIC50 in test [3] of 8.96.
Same read-out and setting: next, `CC[C@H](C)[C@H](NC(=O)[C@@H](NC(=O)[C@@H](N)CO)[C@@H](C)CC)C(=O)N[C@@H](CC(N)=O)C(=O)N[C@@H](Cc1ccccc1)C(=O)N[C@@H](CCC(=O)O)C(=O)N[C@@H](CCCCN)C(=O)N[C@@H](CC(C)C)C(=O)O` [OVA257–264]: 9.05.

Values taken from article PMC3658176 (Cancer cell, 2013).
